Hits are enriched below; roughly 2.6% of the tested compounds scored in any of these assays.
ARFGAP1 inh – inhibitors of rat ARFGAP1 GAP activity, primary screen, biochemical, fluorescence polarization, GDP tracer | ADP-ribosylation factor GTPase-activating protein 1 (Rattus norvegicus), Q62848 | Arfgap1-stimulated ARF1 GTP hydrolysis, GDP FP detection | inhibition, % at 16.5 µM | actives 0.26% (n = 360,000) | AID 651572, 2012;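 active = inhibition above a per-plate limit, mean inhibition of low control wells plus 3 SD, cut at about 25% in these data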
Target sequence (Q62848 1-136 limits assumed): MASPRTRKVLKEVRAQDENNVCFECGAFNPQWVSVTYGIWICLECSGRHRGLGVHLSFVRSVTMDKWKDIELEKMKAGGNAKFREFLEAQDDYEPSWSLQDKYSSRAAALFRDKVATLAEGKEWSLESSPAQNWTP
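system = rat Arfgap1 catalytic domain, aa 1-136 | technique = FP, GDP Alexa 633 tracer displaced from anti-GDP antibody, 620/688 nm | compound = one concentration, 16.5 µM, DMSO 1.26% | medium = HEPES-based buffer, pH 7.5 | timing = compound-enzyme preincubation 20 min, reaction 120 min, detection 60 min, 25 °C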
esBAF inh – Bmi1 luciferase reporter increase in mESCs, primary screen, esBAF inhibitor project, mouse ES cells, Bmi1 luciferase knock-in, single point. 24 h; 100% = twice the neutral-well signal. reporter increase, % at 12.5 µM. actives 2% (n = 350,000); in the data active = activation above about 40%;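 also: a rise in the Bmi1 reporter signal indicates esBAF inhibition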
SMARCA2 act – SMARCA2 (BRM) function activators, primary screen, cell-based, luminescence, high throughput. MG213 cells, MMTV-luciferase reporter, dexamethasone, overnight. activation, % at 9.1 µM. actives 1% (n = 370,000); in the data active = activation above about 7.8%
ASAP1 GAP inh – inhibitors of human ASAP1 ArfGAP activity, primary screen, biochemical, fluorescence polarization; Arf-GAP with SH3 domain, ANK repeat and PH domain-containing protein 1 (Homo sapiens), …; ASAP1-stimulated ARF1 GTP hydrolysis, GDP FP detection; inhibition, % at 16.5 µM; actives 0.19% (n = 360,000); AID 624377, 2012; in the data active = inhibition above about 25%
ARFGAP1 inh conf – ARFGAP1 inhibitor hit confirmation, biochemical, fluorescence polarization, triplicate; shares compounds with ARFGAP1 inh; ARFGAP1-stimulated ARF1 GTP hydrolysis, GDP tracer FP; inhibition, % at 16.5 µM; actives 30% (n = 890); AID 651608, 2012;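 active = average inhibition over triplicates above the hit cutoff set in the earlier primary screen, cut at about 25% in these data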
Target sequence (Q62848 whole entry, looked up): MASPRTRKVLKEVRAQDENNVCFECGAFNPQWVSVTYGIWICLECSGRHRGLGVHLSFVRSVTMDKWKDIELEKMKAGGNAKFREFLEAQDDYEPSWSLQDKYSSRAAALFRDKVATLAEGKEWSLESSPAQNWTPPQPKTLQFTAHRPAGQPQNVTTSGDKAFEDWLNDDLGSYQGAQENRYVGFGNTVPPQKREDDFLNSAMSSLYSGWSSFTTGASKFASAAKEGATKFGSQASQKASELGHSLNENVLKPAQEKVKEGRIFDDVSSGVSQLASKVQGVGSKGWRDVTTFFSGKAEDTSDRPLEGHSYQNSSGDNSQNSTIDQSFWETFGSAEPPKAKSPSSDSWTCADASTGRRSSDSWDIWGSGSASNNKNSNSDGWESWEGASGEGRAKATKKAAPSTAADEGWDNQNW
Large screens that a line does not name were inactive (follow-up assays come after a bar, where shown).

C[C@@H]1C[C@H]2[C@@H]3CCC4=CC(=O)C=C[C@]4(C)[C@@]3(F)[C@@H](O)C[C@]2(C)[C@@]1(O)C(=O)CO	ARFGAP1 inh 29.3 | ARFGAP1 inh conf inactive
Oc1ccc(C=NNc2nc3ccccc3s2)c(O)c1	ARFGAP1 inh 30 (no result: esBAF inh) | ARFGAP1 inh conf inactive
Nc1cccc(C(=O)Nc2ccc3nc(-c4cccnc4)[nH]c3c2)c1	ARFGAP1 inh 29.0 (no result: esBAF inh) | ARFGAP1 inh conf inactive
O=C(COc1ccccc1)N1CCc2ccccc21	none (no result: esBAF inh)
CCC(CC)c1nnc(NC(=O)COc2ccc3c(c2)OCO3)s1	none
CC(=O)NCCc1ccc(S(=O)(=O)Nc2ccc(NC(=O)c3ccc(F)cc3)cc2)cc1	ARFGAP1 inh 28.9 | ARFGAP1 inh conf inactive
O=C(COC(=O)C12CC3CC(CC(C3)C1)C2)N1CCN(S(=O)(=O)c2ccccc2)CC1	ARFGAP1 inh 29 | ARFGAP1 inh conf inactive
CN(C)c1ccc(NC(N)=S)cc1	none (no result: esBAF inh)
O=Nc1c(-c2cccc([N+](=O)[O-])c2)nc2ncccn12	ARFGAP1 inh 26.4 (no result: esBAF inh) | ARFGAP1 inh conf inactive
COc1cccc(NC(=O)Nc2cc(C(=O)O)ccc2C)c1	none
COc1ccc(-n2cc(CN(C)C(C)c3ccncn3)c(-c3cccc(F)c3)n2)cc1 (stereo not drawn)	ARFGAP1 inh 27.3 | ARFGAP1 inh conf inactive
Cc1cccc(-c2n[nH]nc2C2=CC(=O)CC(C)(C)C2)c1	ARFGAP1 inh 42.3 | ARFGAP1 inh conf inactive
COCC(=O)N(C)C[C@@H]1Oc2cc(C#CCC(C)C)ccc2S(=O)(=O)N([C@H](C)CO)C[C@H]1C	none (no result: ARFGAP1 inh, SMARCA2 act, ASAP1 GAP inh)
O=C(NN=C(Cc1ccccc1)Cc1ccccc1)c1ccccc1F	none (no result: esBAF inh)
C[C@@H]1CN([C@@H](C)CO)C(=O)c2cc(C3=CCCC3)cnc2O[C@@H]1CN(C)C(=O)C1CCC1	none (no result: ARFGAP1 inh, SMARCA2 act, ASAP1 GAP inh)
C/C=C/c1ccc([C@H]2[C@@H](CO)N(Cc3ccccn3)[C@H]2CNC(=O)CC)cc1	none (no result: ARFGAP1 inh, SMARCA2 act, ASAP1 GAP inh)
COc1ccc(C(=O)Nc2ccc3ccccc3c2)cc1	none
CC(=O)NCCNc1nc2cc(-c3cccc(Cl)c3)sc2c(=O)n1C	none
COc1cccc(/C=N/Nc2cc(N3CCOCC3)ncn2)c1O	ARFGAP1 inh 29 | ARFGAP1 inh conf 43
CCOC(=O)C1=C(CBr)NC(=O)NC1C (stereo not drawn)	ARFGAP1 inh 32.7 | ARFGAP1 inh conf inactive
Cc1sc2nc(SCC(=O)N(CCO)CCO)nc(N)c2c1C	ARFGAP1 inh 28 (no result: esBAF inh) | ARFGAP1 inh conf inactive
COc1cc(/C=C/c2nc3ccccc3c(=O)[nH]2)cc(OC)c1OC	none
Cc1cccc(CSc2nncc(=O)[nH]2)c1	none
CC(=O)N(C)C[C@@H]1Oc2ncc(C#Cc3ccccc3F)cc2C(=O)N([C@@H](C)CO)C[C@H]1C	none (no result: ARFGAP1 inh, SMARCA2 act, ASAP1 GAP inh)
Clc1ncccc1-c1nnn(-c2ccccc2)n1	none
CSc1ccc(/C=N/NC(=O)c2ccc3nc[nH]c3c2)cc1	ARFGAP1 inh 27.6 | ARFGAP1 inh conf inactive
CC(Nc1nc(N2CCNCC2)nc2ccccc12)c1ccccc1 (stereo not drawn)	ARFGAP1 inh 26.4 (no result: esBAF inh) | ARFGAP1 inh conf inactive
Cc1ccc2[nH]c3c(=O)n(CC(=O)N4CC(C)CC(C)C4)ncc3c2c1 (stereo not drawn)	ARFGAP1 inh 31 | ARFGAP1 inh conf 41
C[C@@H]1CN([C@@H](C)CO)C(=O)c2cccc(NC(=O)c3cnccn3)c2O[C@H]1CN(C)C(=O)Nc1cccc2ccccc12	none (no result: ARFGAP1 inh, SMARCA2 act, ASAP1 GAP inh)
Cc1noc(C)c1S(=O)(=O)N(C)C[C@H]1Oc2ccc(NC(=O)Nc3ccc4c(c3)OCO4)cc2CC(=O)N([C@@H](C)CO)C[C@H]1C	none (no result: ARFGAP1 inh, SMARCA2 act, ASAP1 GAP inh)
O=C(O)C1=C[C@@H](O)[C@@H](O)[C@H](O)C1	ARFGAP1 inh 35.9 | ARFGAP1 inh conf inactive
CC(=O)OCC(=O)[C@@]1(O)[C@H](C)C[C@H]2[C@@H]3CCC4=CC(=O)C=C[C@]4(C)[C@@]3(F)[C@@H](O)C[C@@]21C	none
COC(=O)C1=C(C)N(Cc2ccccc2C(F)(F)F)C(=NCc2ccccc2)NC1c1ccc(C(F)(F)F)cc1 (stereo not drawn)	ARFGAP1 inh 25.0 (no result: esBAF inh) | ARFGAP1 inh conf inactive
C/C(N)=C(/C#N)C(=O)CSc1nncn1-c1ccccc1	ARFGAP1 inh 28.0 | ARFGAP1 inh conf inactive
O=C(C[C@@H]1CC[C@@H]2[C@H](COC[C@H](O)CN2S(=O)(=O)c2cccc(F)c2)O1)NCCCN1CCOCC1	none (no result: ARFGAP1 inh, SMARCA2 act, ASAP1 GAP inh)
O=C(N/N=C/c1ccccn1)c1cc(-c2ccc3ccccc3c2)n[nH]1	ARFGAP1 inh 29 (no result: esBAF inh) | ARFGAP1 inh conf 100
Cc1ccnc(Nc2ccc(CCO)cc2)n1	ARFGAP1 inh 27 | ARFGAP1 inh conf inactive
O=C(Nc1ccc2nsnc2c1)c1cccs1	none (no result: esBAF inh)
CC(=O)N(C)C[C@@H]1[C@@H](c2ccccc2)[C@H](CO)N1C(=O)C1CC1	none (no result: ARFGAP1 inh, SMARCA2 act, ASAP1 GAP inh)
O=C(Cn1c(=O)oc2ccccc21)Nc1ccc(Cl)cc1Cl	ARFGAP1 inh 24.9 (no result: esBAF inh) | ARFGAP1 inh conf inactive
COc1cc(/C=N/NC(=O)c2cccnc2)ccc1OS(=O)(=O)c1ccc(C)cc1	none (no result: esBAF inh)
Cc1cccc(NC(=O)C2C(c3ccccc3)C2(Cl)Cl)c1 (stereo not drawn)	ARFGAP1 inh 28 (no result: esBAF inh) | ARFGAP1 inh conf inactive
C[C@H]1CN([C@@H](C)CO)C(=O)c2cc(NS(=O)(=O)c3ccccc3)ccc2O[C@H]1CN(C)S(C)(=O)=O	none (no result: ARFGAP1 inh, SMARCA2 act, ASAP1 GAP inh)
O=[N+]([O-])c1cccc(/C=C/c2nc3ccc([N+](=O)[O-])cc3[nH]2)c1	ARFGAP1 inh 25.0 | ARFGAP1 inh conf 25.9
O=C1C(=Cc2cccs2)C(=O)c2ccccc21	none (no result: esBAF inh)
CCOc1ccc2oc(C(=O)OCC(=O)N3CCCC(C)C3)c(C)c2c1 (stereo not drawn)	ARFGAP1 inh 33.3 | ARFGAP1 inh conf 33.3
CC(=O)Nc1ccc(/C=N/N2C(C)CCCC2C)cc1 (stereo not drawn)	none (no result: esBAF inh)
COc1ccc(-c2ccc3c(c2)O[C@@H](CN(C)CC2CC2)[C@@H](C)CN([C@H](C)CO)S3(=O)=O)cc1	none (no result: ARFGAP1 inh, SMARCA2 act, ASAP1 GAP inh)
CC(=O)Nc1ccc(NC(=O)c2cc(=O)c3cc(C)c(C)cc3o2)cc1	ARFGAP1 inh 28.7 | ARFGAP1 inh conf inactive

Source: PubChem BioAssay (several laboratories)
